Test [1] deals with Escherichia coli. The experiment in a line: Antimicrobial activity against Escherichia coli OC2605 by broth microdilution method. It is filed as functional. The gist of the method: (§1)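 CLSI broth microdilution MIC; strains from the sponsor's in-house collection.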
Test [2] concerns Staphylococcus aureus. The experiment in a line: Antimicrobial activity against methicillin-resistant Staphylococcus aureus OC3726 by broth microdilution method. It is filed as functional. The method, boiled down:
as §1
Background: Dilution methods test growth across graded concentrations, often in twofold steps.

The subject of test [3] is Staphylococcus aureus. The experiment in a line: Antimicrobial activity against methicillin-resistant Staphylococcus aureus OC2878 by broth microdilution method. Type of test: functional. The method, boiled down:
as §1

Test [4] deals with Escherichia coli. The experiment in a line: Antimicrobial activity against Escherichia coli OC2605 by broth microdilution method in presence of polymyxin B nonapeptide. Type of test: functional. The method, boiled down: (§2)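 MICs by CLSI broth microdilution. Where polymyxin B nonapeptide was included, it was present at 2 μg/ml alongside the test compound.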
The subject of test [5] is Escherichia coli. The experiment in a line: Antimicrobial activity against Escherichia coli OC9040 by broth microdilution method in presence of polymyxin B nonapeptide. It is filed as functional. The gist of the method:
as §2

The subject of test [6] is Staphylococcus aureus. Description: Antimicrobial activity against Staphylococcus aureus OC4172 by broth microdilution method in presence of polymyxin B nonapeptide. Type of test: functional. The gist of the method: as §2
The subject of test [7] is Escherichia coli. Description: Bactericidal activity against LPS-deffective Escherichia coli OC2530 assessed as log reduction in bacterial count at 2 times MIC after 3 hrs relative to control. Type of test: functional.
In test [8] the test system is Escherichia coli. The experiment in a line: Antimicrobial activity against LPS-deffective Escherichia coli OC2530 assessed as cell aggregation at 0.5 times MIC by light microscopy relative to untreated control. Type of test: functional, organism-based. The method, boiled down: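 Cells were fixed on a glass slide under a coverslip and viewed by light microscopy at ×100/×1.25 oil immersion. Representative images were taken.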

The test system of test [9] is Escherichia coli. The experiment in a line: Antimicrobial activity against LPS-deffective Escherichia coli OC2530 harboring pASK plasmid by broth microdilution method in presence of chloramphenicol. It is filed as functional. The gist of the method:
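CLSI broth microdilution MIC for OC2530 carrying plasmid (empty pASK or pMurF). Medium contained chloramphenicol 3 μg/ml to keep the plasmid and AHT 100 ng/ml to induce MurF expression.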

Test [10] deals with Escherichia coli. Description: Inhibition of LPS-deficient Escherichia coli OC2530 MurF assessed as UDP-MurNAc-tripeptide substrate level at 0.5 times MIC by HPLC (reference value: 1 mAU).
Test [11] concerns Escherichia coli. Description: Inhibition of LPS-deficient Escherichia coli OC2530 MurF harboring pMurF plasmid assessed as UDP-MurNAc-tripeptide substrate level at 2 times MIC by HPLC (reference value: 220 +/- 65 mAU). The method, boiled down: (§3)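 Compound added at 2× MIC from 500× stock (DMSO control). After 30 min, muropeptides extracted and quantified by HPLC peak area (mAU); representative of two independent experiments.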

The subject of test [12] is Escherichia coli. The experiment in a line: Inhibition of LPS-deficient Escherichia coli OC2530 MurF harboring pASK plasmid assessed as UDP-MurNAc-pentapeptide product level at 2 times MIC by HPLC (Rvb =880 +/- 17 mAU). The method, boiled down:
as §3

The results in this text go back to ChEMBL document CHEMBL1671657, “MurF inhibitors with antibacterial activity: effect on muropeptide levels” (Antimicrob Agents Chemother, 2009).

Activity calls are given as the source filed them. The rule behind the calls is not given here. A value given as a limit tells only on which side of the number the result lay.

With `COc1ccc2nc(OC)c([C@@H](c3ccccc3)[C@](O)(CCN(C)C)c3ccccc3)cc2c1`, the MIC (in general, the least concentration at which growth counts as inhibited) is > 32 µg/mL against Escherichia coli [1]; > 32 µg/mL against Staphylococcus aureus [2]; > 32 µg/mL against Staphylococcus aureus [3]; 4 µg/mL in the test on Escherichia coli [4]; 8 µg/mL with Escherichia coli [5]; > 32 µg/mL in the test on Staphylococcus aureus [6]. The MIC in the test on Escherichia coli [9] was 16 µg/mL. Besides, the FC with Escherichia coli [7] stood at 5. Also, the result in the test with Escherichia coli [8] was Active. The Activity (fold of control) in the test with Escherichia coli [10] was found to be 6. For the same molecule, the Activity with Escherichia coli [11] was determined as 933 mAU; in the test on Escherichia coli [12], 213 mAU.
